Rows were chosen to be rich in hits. Some 1.9% of all compounds tested hit in one or more screens of this group.
Hck Nef HTS: inhibitors of Nef-activated human Hck kinase, primary screen, biochemical, Z-Lyte FRET, 384-well, Hck-YEEI | inhibition, % at 20 µM | 220,000 tested, 0.68% active | Tyrosine-protein kinase HCK (Homo sapiens), P08631 | Recombinant Hck-YEEI plus Nef, Z-Lyte FRET kinase assay | AID 463187, 2010;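 active = Hck-Nef kinase inhibition above about 50%, limit read from the data; inactive = inhibition below that limit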;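 note: 0% = DMSO with Hck plus Nef and 100% = Hck alone without Nef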
Target sequence (P08631 whole entry, looked up): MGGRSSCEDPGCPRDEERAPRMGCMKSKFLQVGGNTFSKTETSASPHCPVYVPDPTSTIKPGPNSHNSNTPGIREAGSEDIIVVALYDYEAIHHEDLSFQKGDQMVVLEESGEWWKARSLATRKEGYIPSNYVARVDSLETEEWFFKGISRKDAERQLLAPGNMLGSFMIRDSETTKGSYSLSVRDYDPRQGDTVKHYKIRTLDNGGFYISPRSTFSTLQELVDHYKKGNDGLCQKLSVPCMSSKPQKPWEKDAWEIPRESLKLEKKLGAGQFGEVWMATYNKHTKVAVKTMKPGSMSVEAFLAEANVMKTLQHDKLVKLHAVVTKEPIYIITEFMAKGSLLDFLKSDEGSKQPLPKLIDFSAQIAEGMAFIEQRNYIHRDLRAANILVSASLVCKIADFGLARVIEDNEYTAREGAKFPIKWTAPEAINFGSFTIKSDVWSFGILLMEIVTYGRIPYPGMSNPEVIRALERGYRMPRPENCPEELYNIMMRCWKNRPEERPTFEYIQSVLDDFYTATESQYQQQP
RanGTP-Impb inh: inhibitors of RanGTP-importin-beta interaction, primary screen, biochemical, FRET, CFP-Ran, YFP-importin-beta, homogeneous; cell-free CFP-Ran/YFP-importin-beta FRET ratio; inhibition, % (concentration not given with the values); 300,000 tested, 1.1% active; AID 2216, 2009;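 active = more than half of the replicate wells show a fall in the fluorescence ratio signal beyond about 16%, limit read from the data, passing the limit was not always enough; inconclusive = exactly half of the replicate wells pass the set limit; inactive = fewer than half of replicates pass the limit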;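 note: 0% = DMSO wells and 100% = Ran loaded with GDP instead of GTP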
Runt-CBFb FRET: inhibitors of RUNX1 Runt–CBFb binding, primary screen, biochemical, FRET, Cerulean-Runt, Venus-CBFb, uHTS; Runt-related transcription factor 1 (Homo sapiens) + Core-binding factor subunit beta …; Cerulean-Runt/Venus-CBFb FRET ratio 530/480, 1 h; inhibition, % at 20 µM; 220,000 tested, 0.46% active; AID 1496, 2009;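 active = inhibition over about 50% at 20 µM in the single-dose screen, limit read from the data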;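 note: 0% = DMSO wells and 100% = excess unlabeled CBFb competitor control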
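test system = Cerulean-tagged RUNX1 Runt domain (FRET donor) fusion protein | reagent = Venus-CBFb binding partner, 100 nM | incubation = protein complex preformed 1 h, compound exposure 1 h, room temperature, dark | detection = FRET fluorescence | read-out basis = loss of energy transfer signal | controls = 5 µM unlabeled CBFb as full-inhibition high control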
Runt-SMMHC FRET: inhibitors of RUNX1 Runt–CBFb-SMMHC binding, primary screen, biochemical, FRET, Cerulean-Runt, Venus-CBFb-SMMHC, uHTS. Runt-related transcription factor 1 (Homo sapiens) + Core-binding factor subunit beta …. Cerulean-Runt/Venus-CBFb-SMMHC FRET ratio 530/480, 1 h. inhibition, % at 20 µM. 220,000 tested, 0.74% active. AID 1434, 2008;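 active = mean inhibition across duplicate retests at 20 µM reaching about 50%, limit read from the data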;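 note: 0% = DMSO wells and 100% = wells with excess untagged CBFb-SMMHC; inhibitors lower the FRET ratio by blocking Runt binding to CBFb-SMMHC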
Starred values were filed as active, the others as inactive; ? = inconclusive; . = no result given; + = active, no number.

SMILES	Hck Nef HTS	RanGTP-Impb inh	Runt-CBFb FRET	Runt-SMMHC FRET
CN(C)S(=O)(=O)N1CCN(S(=O)(=O)N2CCOCC2)CC1	56.8*	0.5	1.5	0.0
O=C(Oc1ccc2ccc(=O)oc2c1)c1ccccc1	.	9.9	.	.
O=C(CCC(=O)c1ccc(F)cc1)NC1CCCN(Cc2ccccc2F)C1 (stereo unspecified)	.	3.6	.	.
Cc1cccn2c(=O)c3cc(C(=O)NCCCn4ccnc4)n(C)c3nc12	19.4	3.6	2.3	10.9
O=C(NCc1ccccc1F)C1CCCN(S(=O)(=O)N2CCOCC2)C1 (stereo unspecified)	.	3.9	.	.
CSCCC(NC(=O)c1ccccc1Cl)C(=O)OCC(=O)N1CCCC1=O (stereo unspecified)	.	0.0	.	.
CCNc1nc2nc3ccc(C)cn3c(=O)c2cc1C(=O)NCC1CCCO1 (stereo unspecified)	+	184.6*	18.7	90.9*
Cn1c(=O)n(C)c2cc(NC(=O)COc3ccc(Cl)cc3)ccc21	-47.9	-3.1	-1.0	0.8
CCCCN1C(=O)/C(=C2/Sc3ccc(OC)cc3N2CC)SC1=S	.	23.3*	.	.
O=C(OC1CCCCC1)c1ccc2c(c1)C1C=CCC1C(C(=O)O)N2 (stereo unspecified)	77.0*	.	-4.3	-2.7
CCOCCCNC(=S)NCCCNc1nc2c(C)cc(C)cc2cc1C#N	32.8	.	36.6	91.1*
Cc1cccc(C)c1NC(=O)CN1CCc2ccccc2C1	.	1.0	.	.
CC(C)Cc1cc(CN2CCC(CO)(Cc3ccccc3)CC2)[nH]n1	0.5	2.5	0.3	0.5
Cc1nn(C)cc1S(=O)(=O)N1CCN(c2cccc(Cl)c2)CC1	.	-1.2	.	.
Cc1cnc(C(=O)Nc2ccc(S(=O)(=O)NCC(C)C)cc2)cn1	17.6	?	.	.
CCCn1c(=NC(C)=O)c(C#N)cc2c(=O)n3cccc(C)c3nc21	56.5*	.	.	.
CCOC(=O)c1ccc(NCCc2ccc(OC)c(OC)c2)c(N)c1	.	7.5	.	.
Nc1ccc(-c2nc3ccc(C(=O)O)cc3s2)cc1	114.8*	-5.8	35.8	85.7*
OCCCNc1nc(-c2ccccc2)c2cc(Br)ccc2n1	.	32.6*	.	.
CC1(C)CC(=O)C(C(C2=C(O)CC(C)(C)CC2=O)c2ccc(O)c([N+](=O)[O-])c2)=C(O)C1	40.7	1.2	.	.
COCCN(C(=S)Nc1c(C)cc(C)cc1C)C(C)c1cccs1 (stereo unspecified)	28.2	2.2	8.6	6.4
N=c1c(S(=O)(=O)c2ccccc2)cc2c(=O)n3ccccc3nc2n1Cc1cccnc1	.	122.3*	.	.
CCS(=O)(=O)Nc1ccc(-c2nc3cccnc3s2)cc1	+	2.0	31.8	74.5*
Cc1onc(-c2ccccc2Cl)c1C(=O)Nc1sc2c(c1C#N)CCC2	5.5	45.4*	4.5	8.4
COc1ccc(OC)c(CCNC(=O)CCn2nc(C)c3c(C)n(-c4ccccc4)nc3c2=O)c1	.	1.4	.	.
SMILES	Hck Nef HTS	RanGTP-Impb inh	Runt-CBFb FRET	Runt-SMMHC FRET
Nc1c(C(=O)NCCN2CCOCC2)c2nc3ccccc3nc2n1-c1cccc(F)c1	17.8	78.0*	70.9*	60.9*
CC(C)(C)C(=O)Oc1ccc2cc(-c3ccc4ccccc4n3)c(=O)oc2c1	0.2	28.1*	19.2	59.5*
COc1ccc(NC(=O)CN(C)C(=O)c2ccc(-c3ccccc3Cl)o2)cc1	.	-1.0	.	.
Cc1ccc2sc(NC(=O)CSc3nc(C)cc(C)c3C#N)nc2c1	1.3	8.3	12.5	55.6*
O=Cc1ccc(-c2ccc(F)cc2)o1	3.5	?	0.4	-4.2
CCCCOc1ccc(-c2nnn(C(C)C(=O)OCC)n2)cc1 (stereo unspecified)	-1.3	90.8*	-5.6	-4.8
COC(=O)c1ccc(C(=O)OC)c(NC(=S)N2CCN(C)CC2)c1	3.8	31.7*	12.0	20.8
O=C(NN1CC(C(=O)OCc2ccc(Br)cc2)CC1=O)c1ccccc1 (stereo unspecified)	.	1.9	.	.
Cc1n[nH]c(=O)c2c(NC(=O)CSc3ccc(Br)cc3)oc(C)c12	.	4.1	.	.
COCCCNC(=O)/C(C#N)=C/c1c(N2CCN(C)CC2)nc2ccccn2c1=O	.	87.2*	.	.
Cc1ccc(S(=O)(=O)N2CCC(C(=O)N3CC(C)OC(C)C3)CC2)cc1 (stereo unspecified)	.	8.3	.	.

From PubChem
